Experimental data published in the RNAGym collection of RNA variant scans (doi:10.1126/science.aae0568).
Variants at the floor of the assay were thinned out.

B1: tRNA (parent)
chain: GUUCCGUUGGCGUAAUGGUAACGCGUCUCCCUCCUAAGGAGAAGACUGCGGGUUCGAGUCCCGUACGGAACG

Variants of: B1
Test: yeast fitness relative to wild type (ratio to wild type); higher = fitter; tRNA-Arg(CCU), competitive growth, 37 C, YPD
Method in brief: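 The tRNA-Arg(CCU) gene variants were made by chemical synthesis with a 3% per-site mutation rate at 69 sites and inserted at the native genomic locus of Saccharomyces cerevisiae. After pooling, the strains were competed in YPD at 37°C for 24 hours in six parallel replicates. Gene amplicons from the start population and each end population were read by 100-nucleotide paired-end sequencing, and Darwinian fitness relative to wild type was taken from genotype frequency changes. Genotypes needed ≥ 100 starting reads, and estimates < 0.5 were set to 0.5.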

Point of comparison: GUUCCGUUGGCGUAAUGGUAACGCGUCCCCCUCCUAAGGAGAAGACUGCGGGUUAGAGUCCCGUACGGAACG [U28C C55A], yeast fitness 0.564. Against it:
- GUUCCGUUGGCGUAAUGGUAACGCGUCCCCCUCCUAAGGAGAAGACUGCGGGUUCGAGUCCGGUACGGAACG [U28C C62G] — higher, 0.724
- GUUCCGUUGGCGUAAUGGUAACGCGUCCCCCUCCUAAGGAGAAGACUGCGGGUUCGAGUCCUGUACGGAACG [U28C C62U] — higher, 1.02
- GUUCCGUUGGCGUAAUGGUAACGCGUCCCCCUCCUAAGGAGAAGACUGUGGAUUCGAGUCCCGUACGGAACG [U28C C49U G52A] — higher, 0.619
- GUUCCGUUGGCGUAAUGGUAACGCGUCCCCCUCCUAAAGCGAAGGCUACGGGUUCGAGACCUGUACGGAACG [U28C G38A A40C A45G G48A U59A C62U] — lower, 0.542
- GUUCCGUUGGCGUAAUGGUAACGCGUCCCCCUCCUAAGGAGAAGAUUGCGCGUUCGAGUCCCGUACGGACCG [U28C C46U G51C A70C] — lower, ≤ 0.5
- GUUCCGUUGGCGUAAUGGUAACGCGUCCCCCUGCUAAAGAGAAGACUGCGGGUUCGGGUCCCGUACGGAACG [U28C C33G G38A A57G] — lower, ≤ 0.5
- GUUCCGUUGGCGUAAUGGUAACGCGUCCCCCUACUAAGGAGAAGACUGUGGGUUGGAGUCCCGUACGGAACG [U28C C33A C49U C55G] — lower, ≤ 0.5
- GUUCCGUUGGCGUAAUGGUAACGCGUCCCCCUCCUAAGGACAAGACUGCGGGUUCGAGUCCCAUACGGAACG [U28C G41C G63A] — lower, ≤ 0.5
- GUUCCGUUGGCGUAAUGGUAACGCGUCCCCCUCCUAAGGAGAAGAAUGCGGGUUCGAGUCCAGAACGGAACG [U28C C46A C62A U64A] — lower, ≤ 0.5
- GUUCCGUUGGCGUAAUGGUAACGCGUCCCCCUCCUAAGGAAAAGACUGCGGUUUCGAGUCCCGUACGGAACG [U28C G41A G52U] — lower, ≤ 0.5
- GUUCCGUUGGCGUAAUGGUAACGCGUCCCCCUCCUAAGGAGAAGACUGCGGGUUCGAGUCCUGCACGGAACG [U28C C62U U64C] — higher, 0.7
- GUUCCGUUGGCGUAAUGGUAACGCGUCCCCCUCCUAAGGAGAAGACUGCGGGUUCGAGUCCCGUAGGGAACG [U28C C66G] — higher, 0.72
- GUUCCGUUGGCGUAAUGGUAACGCGUCCCCCUCCUAAGGAGAAGACUGCGGGUUCGAGUCCCGUAUGGAACG [U28C C66U] — higher, 0.907
- GUUCCGUUGGCGUAAUGGUAACGCGUCCCCCUCCUAAGGACAAGACUGCGGGUUCGAGUCCAGUACGGAACG [U28C G41C C62A] — lower, ≤ 0.5
- GUUCCGUUGGCGUAAUGGUAACGCGUCCCCCUCCUAAGGAGAAGACUGCGGGUUUGAGUCCCGUACGGAUCG [U28C C55U A70U] — higher, 0.61
- GUUCCGUUGGCGUAAUGGUAACGCGUCCCCCUCCUAAGUAGAAGACUGAGGGUUUGAGUCCCGUACGGAACG [U28C G39U C49A C55U] — lower, ≤ 0.5
- GUUCCGUUGGCGUAAUGGUAACGCGUCCCCCUUCUAAGGAGAAGACUGGGGGUUCGAGUCCCGUACGGAACG [U28C C33U C49G] — lower, ≤ 0.5
- GUUCCGUUGGCGUAAUGGUAACGCGUCCCCCUUCUAGGGAAAAGACUGCGGCUUCGAGUCCCGUACGGAACG [U28C C33U A37G G41A G52C] — lower, ≤ 0.5
- GUUCCGUUGGCGUAAUGGUAACGCGUCCCCCUCCUAAGGAGAAGACUGCGGGUUCGAGUUCCGUACGGAACG [U28C C60U] — higher, 0.73
- GUUCCGUUGGCGUAAUGGUAACGCGUCCCCCUCCUAAGGAGAAGACUGCGGGUUUGAGUCCCGUACGGAACG [U28C C55U] — higher, 0.685
- GUUCCGUUGGCGUAAUGGUAACGCGUCCCCCUCGUAAGGGGAGGAGUGCGGAUUUGAGUCCCGUAUGGAACG [U28C C34G A40G A43G C46G G52A C55U C66U] — lower, 0.547
- GUUCCGUUGGCGUAAUGGUAACGCGUCCCCCUCCUAAGGAGAAGACUGCGGGUUAGAGUCUCGUACGAAGCG [U28C C55A C61U G68A A70G] — lower, ≤ 0.5
- GUUCCGUUGGCGUAAUGGUAACGCGUCCCCCUCAUAAGGAGAAGACUGGGCGUUCGAGUCCCGUACGGAACG [U28C C34A C49G G51C] — lower, ≤ 0.5
- GUUCCGUUGGCGUAAUGGUAACGCGUCCCCCUCCUAAGGAGAAGACUGCGGGUUCGAGUCACGUACGGAACG [U28C C61A] — higher, 0.765
- GUUCCGUUGGCGUAAUGGUAACGCGUCCCCCUCCUAAGGAGAAGACUGCGGGUUCGAGUCUCGUACGGAACG [U28C C61U] — higher, 0.874
- GUUCCGUUGGCGUAAUGGUAACGCGUCCCCCUCCUAAGGAGAAGACUGCGGGUUCGAGUCGCGUACGCAACG [U28C C61G G68C] — lower, ≤ 0.5
- GUUCCGUUGGCGUAAUGGUAACGCGUCCCCCUCCUAAGGAGAACACUGCGGGUUCGAGUCCCGUACGGAACG [U28C G44C] — higher, 0.935
- GUUCCGUUGGCGUAAUGGUAACGCGUCCCCCUCCUAAGGAAAAGACUGCGGGUUCGUGUCCCGUAGGGAACG [U28C G41A A57U C66G] — lower, ≤ 0.5
- GUUCCGUUGGCGUAAUGGUAACGCGUCCCCCUUCUAAGGAAAAGACUGCGGGUUCGAGUCCCGUACGGUACG [U28C C33U G41A A69U] — lower, ≤ 0.5
- GUUCCGUUGGCGUAAUGGUAACGCGUCCCCCUCGUAAGGGGAGGAGUGCGGGUUUGAGUCCCGUAUGGAACG [U28C C34G A40G A43G C46G C55U C66U] — lower, ≤ 0.5
- GUUCCGUUGGCGUAAUGGUAACGCGUCCCCCUCCUAAGGAGAAGACUGCGGGUUUGCGUCCCGUACGGAACG [U28C C55U A57C] — lower, ≤ 0.5
- GUUCCGUUGGCGUAAUGGUAACGCGUCCCCCUCCUAAGGAGAAGACUGCGGGUUGGAGUACCGUACGGAACG [U28C C55G C60A] — lower, ≤ 0.5
- GUUCCGUUGGCGUAAUGGUAACGCGUCCCCCUUCUAAGGAAAAGACUGCGGCUUCGAGUCCCGUACGGAACG [U28C C33U G41A G52C] — lower, ≤ 0.5
- GUUCCGUUGGCGUAAUGGUAACGCGUCCCCCUCGUAACGAGAAGCCUGCGGGUUCGAGUCCCGUACGGAACG [U28C C34G G38C A45C] — lower, ≤ 0.5
- GUUCCGUUGGCGUAAUGGUAACGCGUCCCCCUCCUAAGGAGAAGAUUGCGGGUUCGAGUCCCGUACGGAACG [U28C C46U] — higher, 0.911
- GUUCCGUUGGCGUAAUGGUAACGCGUCCCCCUCCUAAGGAGAAGACUGCGGGUUCGAGUCGCGUACAGAACG [U28C C61G G67A] — lower, ≤ 0.5
- GUUCCGUUGGCGUAAUGGUAACGCGUCCCCCUCCUAAGGAGAAGACUGCGGGUUUGAGUCCCGUAGGGAACG [U28C C55U C66G] — lower, ≤ 0.5
